According to ChEMBL document CHEMBL4350961, “Discovery of Pyrrolo[3,2- d]pyrimidin-4-one Derivatives as a New Class of Potent and Cell-Active Inhibitors of P300/CBP-Associated Factor Bromodomain” (J Med Chem, 2019):
The source made the active and inactive calls.

Assays:
[1] = target: SRSF protein kinase 2 (Homo sapiens) (UniProt P78362); test: Inhibition of human SRPK2 (46 to end residues) using RSRSRSRSRSRSRSR as substrate measured after 40 mins in presence of [gamma33P]ATP by scintillation counting method
Outline: (§1)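 Kinase panel of 422 kinases screened by Eurofins KinaseProfiler at a single test-compound concentration of 10 µM.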

[2] = target: Serine/threonine-protein kinase PAK 1 (Homo sapiens) (UniProt Q13153); test: Inhibition of recombinant human PAK1 (150 to end residues) at 10 uM using RRRLSFAEPG as substrate measured after 40 mins in presence of [gamma33P]ATP by scintillation counting method
[3] = target: Aurora kinase B (Homo sapiens) (UniProt Q96GD4); test: Inhibition of recombinant full-length human AURKB at 10 uM using AKRRRLSSLRA as substrate measured after 40 mins in presence of [gamma33P]ATP by scintillation counting method
[4] = target: Misshapen-like kinase 1 (Homo sapiens) (UniProt Q8N4C8); test: Inhibition of recombinant human MINK (1 to 310 residues) at 10 uM using myelin basic protein as substrate measured after 40 mins in presence of [gamma33P]ATP by scintillation counting method
[5] = species: Homo sapiens; test: Inhibition of recombinant human BrSK2 S251I mutant (2 to end residues) at 10 uM using KKLNRTLSFAEPG as substrate measured after 40 mins in presence of [gamma33P]ATP by scintillation counting method
[6] = target: Serine/threonine-protein kinase 32C (Homo sapiens) (UniProt Q86UX6); test: Inhibition of recombinant full-length human STK32C at 10 uM using casein as substrate measured after 120 mins in presence of [gamma33P]ATP by scintillation counting method
[7] = target: Serine/threonine-protein kinase SBK1 (Homo sapiens) (UniProt Q52WX2); test: Inhibition of recombinant full-length human SBK1 at 10 uM using KKLRRTLSVA as substrate measured after 120 mins in presence of [gamma33P]ATP by scintillation counting method
[8] = target: Serine/threonine-protein kinase MRCK beta (Homo sapiens) (UniProt Q9Y5S2); test: Inhibition of recombinant human MRCKbeta (1 to 473 residues) at 10 uM using KKRNRTLTV as substrate measured after 40 mins in presence of [gamma33P]ATP by scintillation counting method
[9] = test system: Ribosomal protein S6 kinase beta-1 (Homo sapiens), P23443 [T412E]; test: Inhibition of recombinant human p70S6K T412E mutant (1 to 421 residues) at 10 uM using KKRNRTLTV as substrate measured after 40 mins in presence of [gamma33P]ATP by scintillation counting method
[10] = target: Tyrosine-protein kinase Fer (Homo sapiens) (UniProt P16591); test: Inhibition of recombinant human FER (541 to end residues) at 10 uM using KKKSPGEYVNIEFG as substrate measured after 40 mins in presence of [gamma33P]ATP by scintillation counting method
[11] = target: MAP/microtubule affinity-regulating kinase 3 (Homo sapiens) (UniProt P27448); test: Inhibition of recombinant full-length human MARK3 at 10 uM using KKKVSRSGLYRSPSMPENLNRPR as substrate measured after 40 mins in presence of [gamma33P]ATP by scintillation counting method
[12] = target: Serine/threonine-protein kinase N2 (Homo sapiens) (UniProt Q16513); test: Inhibition of human PRK2 (501 to end residues) using AKRRRLSSLRA as substrate measured after 40 mins in presence of [gamma33P]ATP by scintillation counting method; outline: as §1
[13] = target: Dual specificity mitogen-activated protein kinase kinase 2 (Homo sapiens) (UniProt P36507); test: Inhibition of recombinant full-length human MEK2 at 10 uM using MBP as substrate measured after 40 mins in presence of [gamma33P]ATP by scintillation counting method
[14] = target: ATPase family AAA domain-containing protein 2B (Homo sapiens) (UniProt Q9ULI0); test: Binding affinity to human partial length ATAD2B (Q955 to R1082 residues) expressed in bacterial expression system at 1 uM by BROMOscan assay
Outline: (§2)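 BROMOscan bromodomain cross-screen run by an outside service, compound at 1 µM against 32 recombinant bromodomains. Binding given as percent of control.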

[15] = target: Bromodomain-containing protein 2 (Homo sapiens) (UniProt P25440); test: Binding affinity to human partial length BRD2 bromodomain 2 isoform 1 (E348 to D455 residues) expressed in bacterial expression system at 1 uM by BROMOscan assay; outline: as §2
[16] = target: Cyclin-dependent kinase 14/Cyclin-Y (Homo sapiens) (UniProt O94921+Q8ND76); test: Inhibition of human CDK14/cyclinY at 10 uM by radiometric method; type: protein-complex assay; outline: as §1
[17] = target: Homeodomain-interacting protein kinase 4 (Homo sapiens) (UniProt Q8NE63); test: Inhibition of recombinant full-length human HIPK4 at 10 uM using RRRFRPASPLRGPPK as substrate measured after 40 mins in presence of [gamma33P]ATP by scintillation counting method
[18] = target: Serine/threonine-protein kinase 17A (Homo sapiens) (UniProt Q9UEE5); test: Inhibition of recombinant full-length human DRAK1 at 10 uM using KKLNRTLSFAEPG as substrate measured after 40 mins in presence of [gamma33P]ATP by scintillation counting method
[19] = target: Serine/threonine-protein kinase 24 (Homo sapiens) (UniProt Q9Y6E0); test: Inhibition of recombinant human MST3 (1 to 304 residues) at 10 uM using ERMRPRKRQGSVRRRV as substrate measured after 40 mins in presence of [gamma33P]ATP by scintillation counting method
[20] = target: TRAF2 and NCK-interacting protein kinase (Homo sapiens) (UniProt Q9UKE5); test: Inhibition of human TNIK (1 to 367 residues) using RLGRDKYKTLRQIRQ as substrate measured after 40 mins in presence of [gamma33P]ATP by scintillation counting method
[21] = test system: Epidermal growth factor receptor (Homo sapiens), P00533 [L858R]; test: Inhibition of recombinant human EGFR L858R mutant (696 to end residues) at 10 uM using poly(Glu, Tyr) 4:1 as substrate measured after 40 mins in presence of [gamma33P]ATP by scintillation counting method
[22] = target: Mitogen-activated protein kinase 13 (Homo sapiens) (UniProt O15264); test: Inhibition of recombinant full-length human SAPK4 at 10 uM using myelin basic protein as substrate measured after 40 mins in presence of [gamma33P]ATP by scintillation counting method
[23] = target: Mitogen-activated protein kinase kinase kinase 9 (Homo sapiens) (UniProt P80192); test: Inhibition of recombinant human MLK1 (134 to 414 residues) at 10 uM using casein as substrate measured after 40 mins in presence of [gamma33P]ATP by scintillation counting method
[24] = target: ALK tyrosine kinase receptor (Homo sapiens) (UniProt Q9UM73); test: Inhibition of recombinant human ALK (1058 to end residues) at 10 uM using KKKSPGEYVNIEF as substrate measured after 40 mins in presence of [gamma33P]ATP by scintillation counting method

Aurora kinase B (Homo sapiens), sequence (Q96GD4 whole entry, the tested form may be a part): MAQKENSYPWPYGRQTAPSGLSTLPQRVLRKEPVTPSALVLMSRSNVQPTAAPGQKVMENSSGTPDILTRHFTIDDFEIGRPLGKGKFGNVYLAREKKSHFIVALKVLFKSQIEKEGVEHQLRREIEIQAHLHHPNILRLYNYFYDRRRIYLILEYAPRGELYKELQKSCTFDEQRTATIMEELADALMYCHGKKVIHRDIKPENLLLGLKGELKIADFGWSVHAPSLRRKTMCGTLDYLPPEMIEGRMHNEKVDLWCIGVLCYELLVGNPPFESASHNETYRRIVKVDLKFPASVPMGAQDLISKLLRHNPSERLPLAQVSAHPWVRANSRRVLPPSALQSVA
Serine/threonine-protein kinase 17A (Homo sapiens), sequence (Q9UEE5 whole entry, the tested form may be a part): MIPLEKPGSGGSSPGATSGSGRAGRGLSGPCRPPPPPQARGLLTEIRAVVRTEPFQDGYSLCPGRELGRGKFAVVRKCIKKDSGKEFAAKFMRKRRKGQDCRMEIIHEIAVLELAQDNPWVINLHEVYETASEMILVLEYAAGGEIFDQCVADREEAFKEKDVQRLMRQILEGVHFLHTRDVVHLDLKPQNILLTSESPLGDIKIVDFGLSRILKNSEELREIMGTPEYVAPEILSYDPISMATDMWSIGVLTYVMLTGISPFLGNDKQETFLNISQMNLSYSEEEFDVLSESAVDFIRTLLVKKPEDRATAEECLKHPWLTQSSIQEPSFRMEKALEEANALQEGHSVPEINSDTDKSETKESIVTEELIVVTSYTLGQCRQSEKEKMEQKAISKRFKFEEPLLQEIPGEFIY
Serine/threonine-protein kinase 32C (Homo sapiens), sequence (Q86UX6 whole entry): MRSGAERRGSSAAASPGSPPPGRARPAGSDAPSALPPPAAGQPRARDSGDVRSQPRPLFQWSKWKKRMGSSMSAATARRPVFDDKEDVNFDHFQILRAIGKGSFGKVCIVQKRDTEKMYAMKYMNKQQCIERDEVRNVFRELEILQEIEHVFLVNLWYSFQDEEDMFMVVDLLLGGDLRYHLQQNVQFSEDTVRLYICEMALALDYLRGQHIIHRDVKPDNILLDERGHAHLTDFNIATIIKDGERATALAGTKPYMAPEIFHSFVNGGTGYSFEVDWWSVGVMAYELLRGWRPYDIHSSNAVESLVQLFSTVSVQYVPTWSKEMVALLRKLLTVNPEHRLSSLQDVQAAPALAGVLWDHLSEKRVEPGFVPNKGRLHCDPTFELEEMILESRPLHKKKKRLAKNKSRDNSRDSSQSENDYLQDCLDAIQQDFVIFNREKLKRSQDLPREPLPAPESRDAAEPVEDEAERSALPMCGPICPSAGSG
Mitogen-activated protein kinase kinase kinase 9 (Homo sapiens), sequence (P80192 whole entry, looked up, the tested form may be a part): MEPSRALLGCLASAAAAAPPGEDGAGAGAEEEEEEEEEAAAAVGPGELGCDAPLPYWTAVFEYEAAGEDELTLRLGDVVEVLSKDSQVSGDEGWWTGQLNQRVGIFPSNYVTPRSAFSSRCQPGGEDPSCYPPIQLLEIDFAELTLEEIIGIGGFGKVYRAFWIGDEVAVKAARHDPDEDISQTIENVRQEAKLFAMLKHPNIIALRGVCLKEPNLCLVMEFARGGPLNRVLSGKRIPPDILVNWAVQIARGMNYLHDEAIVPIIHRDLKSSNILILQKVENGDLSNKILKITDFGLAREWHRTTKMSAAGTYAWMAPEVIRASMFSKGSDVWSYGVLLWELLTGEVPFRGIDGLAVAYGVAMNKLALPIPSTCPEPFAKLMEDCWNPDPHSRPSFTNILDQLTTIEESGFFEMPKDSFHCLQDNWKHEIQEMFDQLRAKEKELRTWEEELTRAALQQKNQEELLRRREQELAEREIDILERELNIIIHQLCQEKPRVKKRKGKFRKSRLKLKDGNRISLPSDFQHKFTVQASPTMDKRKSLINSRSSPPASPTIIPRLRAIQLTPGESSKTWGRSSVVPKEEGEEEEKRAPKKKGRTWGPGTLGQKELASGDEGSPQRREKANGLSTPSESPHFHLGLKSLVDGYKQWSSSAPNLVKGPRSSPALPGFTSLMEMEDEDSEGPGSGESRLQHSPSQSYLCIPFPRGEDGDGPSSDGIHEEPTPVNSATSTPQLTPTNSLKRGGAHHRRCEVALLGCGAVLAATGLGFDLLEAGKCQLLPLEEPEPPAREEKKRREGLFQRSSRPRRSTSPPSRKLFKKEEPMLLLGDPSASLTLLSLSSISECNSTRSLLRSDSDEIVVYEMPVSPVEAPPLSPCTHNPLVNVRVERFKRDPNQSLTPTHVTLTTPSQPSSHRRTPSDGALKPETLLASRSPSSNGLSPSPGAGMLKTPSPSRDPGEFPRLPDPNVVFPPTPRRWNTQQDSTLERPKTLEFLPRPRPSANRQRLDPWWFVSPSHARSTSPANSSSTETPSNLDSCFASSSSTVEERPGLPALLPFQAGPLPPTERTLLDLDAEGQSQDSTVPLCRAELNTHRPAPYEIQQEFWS
Serine/threonine-protein kinase N2 (Homo sapiens), sequence (Q16513 whole entry, looked up): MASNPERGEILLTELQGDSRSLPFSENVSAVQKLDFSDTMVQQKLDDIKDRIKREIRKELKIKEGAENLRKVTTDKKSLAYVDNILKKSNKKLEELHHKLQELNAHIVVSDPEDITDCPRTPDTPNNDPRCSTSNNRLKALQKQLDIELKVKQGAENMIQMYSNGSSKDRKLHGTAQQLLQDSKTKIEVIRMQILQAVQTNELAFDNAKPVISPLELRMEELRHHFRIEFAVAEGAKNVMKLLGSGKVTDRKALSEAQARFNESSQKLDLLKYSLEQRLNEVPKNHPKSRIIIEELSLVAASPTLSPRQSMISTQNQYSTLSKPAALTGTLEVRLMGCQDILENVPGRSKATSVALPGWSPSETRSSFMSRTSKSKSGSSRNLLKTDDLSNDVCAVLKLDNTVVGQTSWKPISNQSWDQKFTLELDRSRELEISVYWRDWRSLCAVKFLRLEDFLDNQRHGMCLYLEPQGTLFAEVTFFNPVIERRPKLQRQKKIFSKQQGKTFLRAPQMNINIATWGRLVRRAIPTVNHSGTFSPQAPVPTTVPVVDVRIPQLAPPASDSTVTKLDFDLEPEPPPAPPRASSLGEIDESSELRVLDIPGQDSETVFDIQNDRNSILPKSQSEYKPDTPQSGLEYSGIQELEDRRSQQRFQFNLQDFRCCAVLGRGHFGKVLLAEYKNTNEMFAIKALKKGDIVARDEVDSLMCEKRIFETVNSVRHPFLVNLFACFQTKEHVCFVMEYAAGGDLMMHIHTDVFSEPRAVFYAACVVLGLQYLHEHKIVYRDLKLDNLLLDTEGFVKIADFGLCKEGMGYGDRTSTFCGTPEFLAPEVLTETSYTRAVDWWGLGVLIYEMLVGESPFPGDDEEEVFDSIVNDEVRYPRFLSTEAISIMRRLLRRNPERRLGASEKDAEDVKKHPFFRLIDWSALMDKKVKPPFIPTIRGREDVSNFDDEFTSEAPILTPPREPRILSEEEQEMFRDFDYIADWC
Bromodomain-containing protein 2 (Homo sapiens), sequence (P25440 whole entry, looked up, the tested form may be a part, canonical isoform): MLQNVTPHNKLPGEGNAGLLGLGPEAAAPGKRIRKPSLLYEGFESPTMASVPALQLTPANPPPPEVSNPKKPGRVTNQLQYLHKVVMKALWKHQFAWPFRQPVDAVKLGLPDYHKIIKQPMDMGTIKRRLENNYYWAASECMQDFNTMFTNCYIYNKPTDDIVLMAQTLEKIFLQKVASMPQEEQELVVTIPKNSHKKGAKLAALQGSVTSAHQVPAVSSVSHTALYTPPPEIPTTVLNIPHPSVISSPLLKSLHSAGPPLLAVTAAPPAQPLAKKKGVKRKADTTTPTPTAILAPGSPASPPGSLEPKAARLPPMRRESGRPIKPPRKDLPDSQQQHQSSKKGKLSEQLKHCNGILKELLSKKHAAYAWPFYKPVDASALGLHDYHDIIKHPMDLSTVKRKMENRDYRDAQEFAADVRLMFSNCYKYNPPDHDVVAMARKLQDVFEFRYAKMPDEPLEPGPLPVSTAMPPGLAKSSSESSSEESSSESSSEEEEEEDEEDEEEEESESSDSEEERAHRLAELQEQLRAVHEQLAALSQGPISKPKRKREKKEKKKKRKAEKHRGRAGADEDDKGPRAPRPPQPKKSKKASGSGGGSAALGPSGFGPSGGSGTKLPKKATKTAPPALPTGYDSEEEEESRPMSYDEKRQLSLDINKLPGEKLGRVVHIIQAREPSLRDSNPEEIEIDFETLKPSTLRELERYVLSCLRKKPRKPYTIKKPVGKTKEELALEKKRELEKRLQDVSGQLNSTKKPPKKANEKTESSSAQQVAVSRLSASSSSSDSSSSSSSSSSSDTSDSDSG
Serine/threonine-protein kinase SBK1 (Homo sapiens), sequence (Q52WX2 whole entry, the tested form may be a part): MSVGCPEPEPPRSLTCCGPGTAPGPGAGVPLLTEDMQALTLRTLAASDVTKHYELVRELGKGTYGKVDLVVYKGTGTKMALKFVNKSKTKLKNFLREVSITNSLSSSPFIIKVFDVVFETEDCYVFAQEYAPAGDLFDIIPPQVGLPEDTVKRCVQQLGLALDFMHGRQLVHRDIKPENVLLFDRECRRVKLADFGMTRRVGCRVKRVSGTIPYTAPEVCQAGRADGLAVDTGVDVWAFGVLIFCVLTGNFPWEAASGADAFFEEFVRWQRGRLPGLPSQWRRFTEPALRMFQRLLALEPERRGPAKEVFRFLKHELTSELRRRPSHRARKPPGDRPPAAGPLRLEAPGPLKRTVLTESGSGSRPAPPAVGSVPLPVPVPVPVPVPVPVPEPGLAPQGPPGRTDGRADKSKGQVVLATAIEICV
Serine/threonine-protein kinase 24 (Homo sapiens), sequence (Q9Y6E0 whole entry, looked up, the tested form may be a part): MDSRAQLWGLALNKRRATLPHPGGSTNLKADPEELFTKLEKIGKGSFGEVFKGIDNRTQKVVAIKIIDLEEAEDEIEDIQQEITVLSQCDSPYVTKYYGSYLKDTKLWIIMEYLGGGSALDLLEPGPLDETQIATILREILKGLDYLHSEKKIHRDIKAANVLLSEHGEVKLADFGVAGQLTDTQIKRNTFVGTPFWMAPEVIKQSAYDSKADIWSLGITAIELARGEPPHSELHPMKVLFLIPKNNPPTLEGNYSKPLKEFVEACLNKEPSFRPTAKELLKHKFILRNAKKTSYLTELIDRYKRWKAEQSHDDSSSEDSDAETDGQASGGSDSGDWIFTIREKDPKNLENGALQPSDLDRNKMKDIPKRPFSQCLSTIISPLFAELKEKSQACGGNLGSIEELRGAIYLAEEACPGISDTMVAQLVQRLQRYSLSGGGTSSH

CN1C[C@H](Nc2nc3cc[nH]c3c(=O)n2C)C[C@H](c2ccc3c(c2)OCCO3)C1
inactive: inhibition [1] | inhibition [2] | inhibition [3] | inhibition [4] | inhibition [5] | inhibition [6] | inhibition [7] | inhibition [8] | inhibition [9] | inhibition [10] | inhibition [11] | inhibition [12] | inhibition [13] | Activity [14] | Activity [15] | inhibition [16] | inhibition [17] | inhibition [18] | inhibition [19] | inhibition [20] | inhibition [21] | inhibition [22] | inhibition [23] | inhibition [24]
